Experimental data from publication PMC8178754 (The Journal of Cell Biology, 2021).
One block for each molecule: values may come before it.

Assays:
[1] = tested on: ctf3-2A ulp2–SIM-3A double mutant cells; test: Spot assay, growth of mutant strains under chemical stress; type: cell-based, yeast; conditions: 10-fold serial dilutions, 30°C, 2 or 3 d
Method in brief: (§1)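 Strains were built by lithium acetate integration of PCR products and verified by sequencing or PCR. Cells were grown in YPD to OD600 ~1 and diluted to OD600 0.2. 10-fold serial dilutions in sterile water, 5 µl each, were spotted on YPD or YPD with hydroxyurea at indicated concentrations. Plates were incubated 2 or 3 d at 30°C, then imaged.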

[2] = tested on: cells lacking both Ulp2–kinetochore interactions (KIM-Ctf3 and SIM-SUMO); test: Growth under chemical stress, cells lacking both Ulp2–kinetochore interactions; type: cell-based, yeast; conditions: KIM-Ctf3 and SIM-SUMO interactions both absent
Method in brief: as §1

ctf3-2A cells = test: Spot assay, growth of mutant strains under chemical stress; type: cell-based, yeast; conditions: 10-fold serial dilutions, 30°C, 2 or 3 d; effects modest
Method in brief: as §1

[3] = tested on: ulp2–KIM-3A and ctf3-2A cells; test: as above; type: cell-based, yeast; conditions: YPD + hydroxyurea; 10-fold dilution series
Method in brief: as §1

[4] = tested on: Ctf3-2A (Ctf3–R594A,K596A); test: GST pulldown with Ctf3-2A; type: binding, yeast; conditions: Fig. S2 A, 20 mM Tris, pH 8.5, 150 mM NaCl
Ctf3 = test: GST-Ulp2-KIM pulldown from yeast cell extracts, Ctf3; type: binding; conditions: immobilized GST-Ulp2-KIM as bait; anti–Protein A blot
[5] = target: T1, Ctf3 complex (Ctf3, Mcm16, Mcm22) (yeast, UniProt Q12748;Q12262;P47167); test: fluorescence polarisation
[6] = target: T1, Ctf3 complex (Ctf3, Mcm16, Mcm22); test: pull-down

T1 sequence (Q12748 whole entry, chain 1 of 3): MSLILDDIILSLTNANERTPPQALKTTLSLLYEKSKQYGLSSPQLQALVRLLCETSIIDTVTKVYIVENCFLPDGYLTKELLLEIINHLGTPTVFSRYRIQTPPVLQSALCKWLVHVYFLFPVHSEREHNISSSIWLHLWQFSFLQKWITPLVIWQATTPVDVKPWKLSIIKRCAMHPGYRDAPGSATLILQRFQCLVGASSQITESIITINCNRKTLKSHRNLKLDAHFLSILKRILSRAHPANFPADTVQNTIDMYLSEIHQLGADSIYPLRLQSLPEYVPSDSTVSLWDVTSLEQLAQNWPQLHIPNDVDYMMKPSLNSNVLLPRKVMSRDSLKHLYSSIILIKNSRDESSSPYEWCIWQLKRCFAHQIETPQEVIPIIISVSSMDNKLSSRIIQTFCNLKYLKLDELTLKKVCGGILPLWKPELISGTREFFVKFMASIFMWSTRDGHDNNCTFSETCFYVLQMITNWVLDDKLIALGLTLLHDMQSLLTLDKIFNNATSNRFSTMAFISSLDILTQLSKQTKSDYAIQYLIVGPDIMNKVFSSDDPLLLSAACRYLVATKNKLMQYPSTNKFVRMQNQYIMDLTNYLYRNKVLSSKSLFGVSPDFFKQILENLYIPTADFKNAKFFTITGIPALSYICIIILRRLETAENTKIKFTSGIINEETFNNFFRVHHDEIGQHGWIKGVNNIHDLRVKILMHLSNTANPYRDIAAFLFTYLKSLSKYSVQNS
T1 sequence (Q12262 whole entry, chain 2 of 3): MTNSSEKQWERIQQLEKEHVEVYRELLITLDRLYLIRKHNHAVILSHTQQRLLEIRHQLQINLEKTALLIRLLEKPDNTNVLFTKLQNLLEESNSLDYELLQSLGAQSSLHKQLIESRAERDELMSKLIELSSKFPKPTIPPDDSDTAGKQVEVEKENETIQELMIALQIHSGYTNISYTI
T1 sequence (P47167 whole entry, chain 3 of 3): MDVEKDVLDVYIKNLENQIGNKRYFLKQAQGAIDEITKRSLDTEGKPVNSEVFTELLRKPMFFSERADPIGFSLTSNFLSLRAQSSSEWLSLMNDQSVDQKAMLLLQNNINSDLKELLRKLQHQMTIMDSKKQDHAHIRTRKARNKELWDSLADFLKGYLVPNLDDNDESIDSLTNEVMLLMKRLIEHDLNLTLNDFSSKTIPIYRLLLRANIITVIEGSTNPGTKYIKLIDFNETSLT

Molecule: NC(=O)NO [hydroxyurea]
sensitivity of ctf3-2A ulp2–SIM-3A double mutant cells [1]: pronounced
viability/sensitivity of cells lacking both Ulp2–kinetochore interactions [2]: much more sensitive
sensitivity of ctf3-2A cells (ctf3-2A cells): sensitizes cells to hydroxyurea
sensitivity of ulp2–KIM-3A and ctf3-2A cells [3]: elevated sensitivity

Molecule: CCCCNC(=O)n1c(NC(=O)OC)nc2ccccc21 [benomyl]
sensitivity of ctf3-2A ulp2–SIM-3A double mutant cells [1]: pronounced
viability/sensitivity of cells lacking both Ulp2–kinetochore interactions [2]: Compromised viability
sensitivity of ctf3-2A cells (ctf3-2A cells): sensitizes cells to hydroxyurea and benomyl

B1: GST-Ulp2-KIM: GST fusion of the Ulp2 kinetochore interaction motif (KIM) (protein)
chain: MSARKRKFNSLKPLDTLNSSRASSPRSSASLPPKRYNTFRKDPKIVDHLNNASTKDFLPVLSMNSESKRQIELSDNDVDNNDEGEGVNSGCSDQDFEPLQSSPLKRHSSLKSTSNGLLFQMSNNLGNGSPEPAVASTSPNGSIISTKLNLNGQFSCVDSKTLRIYRHKAPCIMTFVSDHNHPKFSLYFQQSVIYNSQVNLLDDVELIILDKKNSFMAIILKDLKKVKMILDVNNSSININTNILIWSTASSASNKKIKSIKRFLLMSYSSSIKVEILDHKEQILERLKHLIHPISSSSPSLNMERAINSTKNAFDSLRLKKTKLSTNDDESPQIHTHFLSNKPHGLQSLTKRTRIASLGKKEHSISVPKSNISPSDFYNTNGTETLQSHAVSQLRRSNRFKDVSDPANSNSNSEFDDATTEFETPELFKPSLCYKFNDGSSYTITNQDFKCLFNKDWVNDSILDFFTKFYIESSIEKSIIKREQVHLMSSFFYTKLISNPADYYSNVKKWVNNTDLFSKKYVVIPINISYHWFSCIITNLDAILDFHQNKDKNDAINSDEISINNPLVNILTFDSLRQTHSREIDPIKEFLISYALDKYSIQLDKTQIKMKTCPVPQQPNMSDCGVHVILNIRKFFENPVETIDVWKNSKIKSKHFTAKMINKYFDKNERNSARKNLRHTLKLLQLNYISYLKKENLYEEVMQMEEKKSTNINNNENYDDDDEEIQIIENIDQSSKDNNAQLTSEPPCSRSSSISTTEREPTELHNSVVRQPTGEIITDNEDPVRAASPETASVSPPIRHNILKSSSPFISESANETEQEEFTSPYFGRPSLKTRAKQFEGVSSPIKNDQALSSTHDIMMPSPKPKRIYPSKKIPQLSSHVQSLSTDSMERQSSPNNTNIVISDTEQDSRLGVNSESKNTSGIVNRDDSDVNLIGSSLPNVAEKNHDNTQESNGNNDSLGKILQNVDKELNEKLVDIDDVAFSSPTRGIPRTSATSKGSNAQLLSNYGDENNQSQDSVWDEGRDNPILLEDEDP
Ulp2–KIM interaction with Ctf3-2A in pulldown [4]: Ctf3-2A does not support the Ulp2–KIM interaction

B2: Ulp2: nuclear enzyme that removes SUMO chains from modified substrates; in pulldown represented by GST-Ulp2-KIM bait (protein, UniProt P40537 1-1034, looked up)
Ubiquitin-like-specific …: MSARKRKFNSLKPLDTLNSSRASSPRSSASLPPKRYNTFRKDPKIVDHLNNASTKDFLPVLSMNSESKRQIELSDNDVDNNDEGEGVNSGCSDQDFEPLQSSPLKRHSSLKSTSNGLLFQMSNNLGNGSPEPAVASTSPNGSIISTKLNLNGQFSCVDSKTLRIYRHKAPCIMTFVSDHNHPKFSLYFQQSVIYNSQVNLLDDVELIILDKKNSFMAIILKDLKKVKMILDVNNSSININTNILIWSTASSASNKKIKSIKRFLLMSYSSSIKVEILDHKEQILERLKHLIHPISSSSPSLNMERAINSTKNAFDSLRLKKTKLSTNDDESPQIHTHFLSNKPHGLQSLTKRTRIASLGKKEHSISVPKSNISPSDFYNTNGTETLQSHAVSQLRRSNRFKDVSDPANSNSNSEFDDATTEFETPELFKPSLCYKFNDGSSYTITNQDFKCLFNKDWVNDSILDFFTKFYIESSIEKSIIKREQVHLMSSFFYTKLISNPADYYSNVKKWVNNTDLFSKKYVVIPINISYHWFSCIITNLDAILDFHQNKDKNDAINSDEISINNPLVNILTFDSLRQTHSREIDPIKEFLISYALDKYSIQLDKTQIKMKTCPVPQQPNMSDCGVHVILNIRKFFENPVETIDVWKNSKIKSKHFTAKMINKYFDKNERNSARKNLRHTLKLLQLNYISYLKKENLYEEVMQMEEKKSTNINNNENYDDDDEEIQIIENIDQSSKDNNAQLTSEPPCSRSSSISTTEREPTELHNSVVRQPTGEIITDNEDPVRAASPETASVSPPIRHNILKSSSPFISESANETEQEEFTSPYFGRPSLKTRAKQFEGVSSPIKNDQALSSTHDIMMPSPKPKRIYPSKKIPQLSSHVQSLSTDSMERQSSPNNTNIVISDTEQDSRLGVNSESKNTSGIVNRDDSDVNLIGSSLPNVAEKNHDNTQESNGNNDSLGKILQNVDKELNEKLVDIDDVAFSSPTRGIPRTSATSKGSNAQLLSNYGDENNQSQDSVWDEGRDNPILLEDEDP
pulldown of Ctf3 from yeast cell extract (Ctf3): Ctf3, but not Ctf3-2A, binds Ulp2

Kd [5]: ~900 nM
Molecule: DDSDVNLIGSS (FITC-AHA on the N-terminus (FITC-AHA-DDSDVNLIGSS)) [FITC-Ulp2-KIM peptide (Ulp2-927-937)]

binding result [6]: binds
Molecule: ADSDVNLIGSS [GST-Ulp2-KIM 1DA-1 (Ulp2-D927A)]

binding result [6]: binds
Molecule: DDSDVNLIGSS [GST-Ulp2-927-937]

binding result [6]: binds
Molecule: DDSDVALIGSS [GST-Ulp2-927-937 N932A]
